Data set [1] concerns the target T1, Melanocortin receptor 4 (Homo sapiens, UniProt P32245). Kind of data set: Agonist activity at human MC4R expressed in low doxycyclin-treated HEK293 cell membranes assessed as increase in cAMP production up to 100 uM after 45 mins by HTRF method. Type of data set: functional, cell-based. The method, boiled down:
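Stable T-REx-293 clones (Zeocin-selected, human receptor cDNA in pcDNA4/TO), receptor expression induced with 0.1 ng/mL doxycycline for 24 h. 1000 cells/well in HBSS with Ca2+/Mg2+, 20 mM HEPES pH 7.4, 0.1% BSA. Stimulation for 45 min at 37 °C with 1 mM IBMX. cAMP read by LANCE HTRF (665/615 nm).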

In data set [2] the target is T2, Melanocyte-stimulating hormone receptor (Homo sapiens, UniProt Q01726). Kind of data set: Agonist activity at human MC1R expressed in low doxycyclin-treated HEK293 cell membranes assessed as increase in cAMP production after 45 mins by HTRF method. The class given is functional, cell-based.
The target of data set [3] is T1, Melanocortin receptor 4. In words: Agonist activity at human MC4R expressed in high doxycyclin-treated HEK293 cell membranes assessed as increase in cAMP production after 15 mins by HTRF method. Type of data set: functional, cell-based. Summed up: (§1)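 T-REx-293 cells stably expressing doxycycline-inducible human MC1R, MC3R or MC4R; expression induced 24 h with 0.1 ng/mL (low) or 10 ng/mL (high, MC4R only) doxycycline. 1000 cells/well in HBSS, 20 mM HEPES pH 7.4, 0.1% BSA, 1 mM IBMX; stimulated at 37 °C. Time-resolved FRET cAMP read-out normalized to NDP-α-MSH maximum.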

Data set [4] has as its target T3, Melanocortin receptor 3 (Homo sapiens, UniProt P41968). Kind of data set: Displacement of [125I]-NDP-alpha-MSH from human MC3R LBD expressed in HEK293 cell membranes incubated for 16 to 23 hrs in dark by scintillation proximity assay. More on the design: concentration or dose not given beside the values. Conditions: for inhibition: concentration not given here.

The nature of data set [5]: Solubility of the compound in water at 1 mM. Conditions: buffer, 1000 µM. Type of data set: physicochemical.
Data set [6] deals with T2, Melanocyte-stimulating hormone receptor. In words: Displacement of [125I]-NDP-alpha-MSH from human MC1R LBD expressed in HEK293 cell membranes incubated for 16 to 23 hrs in dark by scintillation proximity assay. Also noted: concentration or dose not given beside the values. As to conditions: for inhibition: concentration not given here.
The next data set concerns the target Melanocortin receptor 5 (Homo sapiens, UniProt P33032). In words: Displacement of [125I]-NDP-alpha-MSH from human MC5R LBD expressed in HEK293 cell membranes incubated for 16 to 23 hrs in dark by scintillation proximity assay. More on the design: concentration or dose not given beside the values. Conditions: for inhibition: concentration not given here.
The target of data set [7] is T3, Melanocortin receptor 3. In words: Agonist activity at human MC3R expressed in low doxycyclin-treated HEK293 cell membranes assessed as increase in cAMP production after 45 mins by HTRF method. Type of data set: functional, cell-based. More on the design: concentration or dose not given beside the values. Summed up: as §1
Data set [8] has as its target T1, Melanocortin receptor 4. In words: Displacement of [125I]-NDP-alpha-MSH from human MC4R LBD expressed in HEK293 cell membranes incubated for 16 to 23 hrs in dark by scintillation proximity assay. More on the design: concentration or dose not given beside the values. Conditions: for inhibition: concentration not given here.
Data set [9] deals with T1, Melanocortin receptor 4. Kind of data set: Agonist activity at human MC4R expressed in low doxycyclin-treated HEK293 cell membranes assessed as increase in cAMP production after 45 mins by HTRF method. Type of data set: functional, cell-based. Summed up: as §1
The species named for another data set is Bos taurus. Kind of data set: Inhibition of bovine trypsin at 5 uM using Boc-QAR-pNA as substrate preincubated for 1 hr followed by substrate addition measured every 30 secs for 300 secs by […].

The source made the active and inactive calls. The rule behind the calls is not given here. Where a SMILES comes first, the peptide text is derived from it. Bridges are numbered along the chain shown (N, C = ends). [ ]: non-standard residue; d: D form. NMeW = CN[C@@H](Cc1c[nH]c2ccccc12)C(=O)O

T3 sequence (P41968 whole entry, the tested form may be a part): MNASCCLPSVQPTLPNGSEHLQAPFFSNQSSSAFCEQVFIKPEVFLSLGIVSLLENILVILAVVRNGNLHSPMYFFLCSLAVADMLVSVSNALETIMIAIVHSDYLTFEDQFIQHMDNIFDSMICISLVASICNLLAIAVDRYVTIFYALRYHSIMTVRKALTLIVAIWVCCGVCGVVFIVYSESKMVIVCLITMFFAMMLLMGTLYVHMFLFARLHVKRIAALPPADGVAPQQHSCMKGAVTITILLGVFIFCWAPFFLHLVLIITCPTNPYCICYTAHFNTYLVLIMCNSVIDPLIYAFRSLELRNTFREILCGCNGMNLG
T1 sequence (P32245 whole entry): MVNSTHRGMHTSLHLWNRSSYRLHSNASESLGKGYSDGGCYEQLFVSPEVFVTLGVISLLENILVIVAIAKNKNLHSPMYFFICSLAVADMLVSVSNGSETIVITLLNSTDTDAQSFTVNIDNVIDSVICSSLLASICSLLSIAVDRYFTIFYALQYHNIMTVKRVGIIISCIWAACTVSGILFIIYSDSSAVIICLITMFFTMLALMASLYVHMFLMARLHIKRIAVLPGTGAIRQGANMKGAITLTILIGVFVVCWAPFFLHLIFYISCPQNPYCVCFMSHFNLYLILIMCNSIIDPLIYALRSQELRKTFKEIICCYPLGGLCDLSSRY
Melanocortin receptor 5, sequence (P33032 whole entry, the tested form may be a part): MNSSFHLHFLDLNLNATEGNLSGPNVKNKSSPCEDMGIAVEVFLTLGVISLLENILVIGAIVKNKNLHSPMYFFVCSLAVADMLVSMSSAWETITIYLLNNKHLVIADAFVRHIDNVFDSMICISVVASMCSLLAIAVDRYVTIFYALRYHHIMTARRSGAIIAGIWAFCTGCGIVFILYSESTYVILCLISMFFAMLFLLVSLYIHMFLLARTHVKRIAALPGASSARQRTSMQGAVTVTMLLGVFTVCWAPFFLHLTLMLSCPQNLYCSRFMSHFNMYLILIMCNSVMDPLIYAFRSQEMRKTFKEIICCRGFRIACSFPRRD

For `CC[C@H](C)[C@@H]1NC(=O)[C@@H]2CCCN2C(=O)[C@H](Cc2c[nH]c3ccccc23)N(C)C(=O)[C@H](CCCNC(=N)N)NC(=O)[C@@H](Cc2ccccc2)NC(=O)[C@H](Cc2cnc[nH]2)N(C)C(=O)[C@H]([C@@H](C)O)NC(=O)[C@@H]2CSSC[C@H](NC1=O)C(=O)N[C@@H](Cc1ccccc1)C(=O)N1CCC[C@H]1C(=O)N[C@@H](CC(=O)O)C(=O)NCC(=O)N[C@@H](CCCNC(=N)N)C(=O)N2`, at Melanocortin receptor 4 [1], the result was inactive. Also, the Activity (in data set [2]; on Melanocortin receptor 4 [3]; on Melanocortin receptor 3 [7]) was 100% each time. Further, the inhibition (on Melanocortin receptor 3 [4]; in data set [6]; at Melanocortin receptor 5; at Melanocortin receptor 4 [8]) was 100% in each case. Also, the solubility result in [5] was “Soluble”.
Turning to `CC[C@H](C)[C@@H]1NC(=O)[C@@H]2CCCN2C(=O)[C@H](Cc2c[nH]c3ccccc23)NC(=O)[C@H](CCCNC(=N)N)NC(=O)[C@@H](Cc2ccccc2)NC(=O)[C@H](Cc2cnc[nH]2)NC(=O)[C@H]([C@@H](C)O)NC(=O)[C@@H]2CSSC[C@H](NC1=O)C(=O)N[C@@H](Cc1ccccc1)C(=O)N1CCC[C@H]1C(=O)N[C@@H](CC(=O)O)C(=O)NCC(=O)N[C@@H](CCCNC(=N)N)C(=O)N2`, the Activity (in [2]; at Melanocortin receptor 4 [3]; on Melanocortin receptor 3 [7]; on Melanocortin receptor 4 [9]) was 100% each time. Moreover, the inhibition (at Melanocortin receptor 3 [4]; in data set [6]; on Melanocortin receptor 5; on Melanocortin receptor 4 [8]) was 100% each time. Further, the solubility entry in [5] was “Soluble”.
Take `CC[C@H](C)[C@@H]1NC(=O)[C@@H]2CCCN2C(=O)[C@@H]2CCCN2C(=O)[C@H]([C@@H](C)CC)NC(=O)[C@H](CO)NC(=O)[C@H](C)NC(=O)[C@H]([C@H](C)O)NC(=O)[C@@H]2CSSC[C@H](NC1=O)C(=O)N[C@@H](Cc1cnc[nH]1)C(=O)N[C@H](Cc1ccccc1)C(=O)N[C@@H](CCCNC(=N)N)C(=O)N[C@@H](Cc1c[nH]c3ccccc13)C(=O)N[C@@H](CCCNC(=N)N)C(=O)N2`: the Activity (in data set [2]; at Melanocortin receptor 4 [3]; on Melanocortin receptor 3 [7]; at Melanocortin receptor 4 [9]) was 100% throughout. Further, the inhibition (on Melanocortin receptor 3 [4]; in data set [6]; at Melanocortin receptor 5; on Melanocortin receptor 4 [8]) was 100% throughout. In the data set listed under Bos taurus, the inhibition entry was “Active”.
As to `CC[C@H](C)[C@@H]1NC(=O)[C@@H]2CCCN2C(=O)[C@H](Cc2c[nH]c3ccccc23)NC(=O)[C@H](CCCNC(=N)N)NC(=O)[C@@H](Cc2ccccc2)NC(=O)[C@H](Cc2cnc[nH]2)N(C)C(=O)[C@H]([C@@H](C)O)NC(=O)[C@@H]2CSSC[C@H](NC1=O)C(=O)N[C@@H](Cc1ccccc1)C(=O)N1CCC[C@H]1C(=O)N[C@@H](CC(=O)O)C(=O)NCC(=O)N[C@@H](CCCNC(=N)N)C(=O)N2`, the Activity (in data set [2]; at Melanocortin receptor 4 [3]; at Melanocortin receptor 3 [7]; on Melanocortin receptor 4 [9]) was 100% throughout. Moreover, the inhibition (on Melanocortin receptor 3 [4]; in data set [6]; on Melanocortin receptor 5; on Melanocortin receptor 4 [8]) was 100% each time. The solubility entry in data set [5] is reported as “Soluble”.
For `CC[C@H](C)[C@@H]1NC(=O)[C@@H]2CCCN2C(=O)[C@H](Cc2c[nH]c3ccccc23)NC(=O)[C@H](CCCNC(=N)N)N(C)C(=O)[C@@H](Cc2ccccc2)NC(=O)[C@H](Cc2cnc[nH]2)NC(=O)[C@H]([C@@H](C)O)NC(=O)[C@@H]2CSSC[C@H](NC1=O)C(=O)N[C@@H](Cc1ccccc1)C(=O)N1CCC[C@H]1C(=O)N[C@@H](CC(=O)O)C(=O)NCC(=O)N[C@@H](CCCNC(=N)N)C(=O)N2`, the Activity (in [2]; on Melanocortin receptor 4 [3]; at Melanocortin receptor 3 [7]; at Melanocortin receptor 4 [9]) was 100% throughout. For the same compound, the inhibition (at Melanocortin receptor 3 [4]; in [6]; on Melanocortin receptor 5; on Melanocortin receptor 4 [8]) was 100% throughout. In data set [5], the solubility result is “Soluble”.
`CC[C@H](C)[C@@H]1NC(=O)[C@@H]2CCCN2C(=O)[C@H](Cc2c[nH]c3ccccc23)N(C)C(=O)[C@H](CCCNC(=N)N)N(C)C(=O)[C@@H](Cc2ccccc2)NC(=O)[C@H](Cc2cnc[nH]2)NC(=O)[C@H]([C@@H](C)O)NC(=O)[C@@H]2CSSC[C@H](NC1=O)C(=O)N[C@@H](Cc1ccccc1)C(=O)N1CCC[C@H]1C(=O)N[C@@H](CC(=O)O)C(=O)NCC(=O)N[C@@H](CCCNC(=N)N)C(=O)N2`: the Activity (in data set [2]; at Melanocortin receptor 4 [3]; at Melanocortin receptor 3 [7]; on Melanocortin receptor 4 [9]) was 100% in each case. Also, the inhibition (at Melanocortin receptor 3 [4]; in data set [6]; on Melanocortin receptor 5; at Melanocortin receptor 4 [8]) was 100% throughout. Besides, the solubility entry in data set [5] is listed as “Soluble”.
As to `CC[C@H](C)[C@@H]1NC(=O)[C@@H]2CCCN2C(=O)[C@@H]2CCCN2C(=O)[C@H]([C@@H](C)CC)NC(=O)[C@H](CO)NC(=O)[C@H](C)NC(=O)[C@H]([C@H](C)O)NC(=O)[C@@H]2CSSC[C@H](NC1=O)C(=O)N[C@@H](Cc1cnc[nH]1)C(=O)N[C@H](Cc1ccccc1)C(=O)N(C)[C@@H](CCCNC(=N)N)C(=O)N(C)[C@@H](Cc1c[nH]c3ccccc13)C(=O)N[C@@H](CCCNC(=N)N)C(=O)N2`, the Activity (in data set [2]; on Melanocortin receptor 4 [3]; at Melanocortin receptor 3 [7]; on Melanocortin receptor 4 [9]) was 100% in each case. The inhibition (on Melanocortin receptor 3 [4]; in data set [6]; on Melanocortin receptor 5; on Melanocortin receptor 4 [8]) was 100% in each case. Further, the inhibition entry in the data set listed under Bos taurus is “Active”.
For `CC[C@H](C)[C@@H]1NC(=O)[C@@H]2CCCN2C(=O)[C@H](Cc2c[nH]c3ccccc23)N(C)C(=O)[C@H](CCCNC(=N)N)NC(=O)[C@@H](Cc2ccccc2)NC(=O)[C@H](Cc2cnc[nH]2)NC(=O)[C@H]([C@@H](C)O)NC(=O)[C@@H]2CSSC[C@H](NC1=O)C(=O)N[C@@H](Cc1ccccc1)C(=O)N1CCC[C@H]1C(=O)N[C@@H](CC(=O)O)C(=O)NCC(=O)N[C@@H](CCCNC(=N)N)C(=O)N2` (cyclo(CFPDGRCTH[dF]R[NMeW]PI); disulfide 1-7), the Activity (in [2]; on Melanocortin receptor 4 [3]; at Melanocortin receptor 3 [7]; at Melanocortin receptor 4 [9]) was 100% in each case. The inhibition (on Melanocortin receptor 3 [4]; in data set [6]; at Melanocortin receptor 5; on Melanocortin receptor 4 [8]) was 100% each time. In addition, the solubility entry in [5] is “Soluble”.
Turning to `CC[C@H](C)[C@@H]1NC(=O)[C@@H]2CCCN2C(=O)[C@@H]2CCCN2C(=O)[C@H]([C@@H](C)CC)NC(=O)[C@H](CO)NC(=O)[C@H](C)NC(=O)[C@H]([C@H](C)O)NC(=O)[C@@H]2CSSC[C@H](NC1=O)C(=O)N[C@@H](Cc1cnc[nH]1)C(=O)N[C@@H](Cc1ccccc1)C(=O)N[C@@H](CCCNC(=N)N)C(=O)N[C@@H](Cc1c[nH]c3ccccc13)C(=O)N[C@@H](CCCNC(=N)N)C(=O)N2`, the Activity (in data set [2]; on Melanocortin receptor 4 [3]; at Melanocortin receptor 3 [7]; on Melanocortin receptor 4 [9]) was 100% each time. In addition, the EC50 in [2] is 0.0417 µM; at Melanocortin receptor 4 [3], 3.09 µM; at Melanocortin receptor 3 [7] it was 2.14 µM; on Melanocortin receptor 4 [9], greater than 100 µM. Further, the values for the Ki (on Melanocortin receptor 3 [4]; in [6]; at Melanocortin receptor 4 [8]) were 23.4 µM, 0.363 µM and 25.1 µM, respectively. Moreover, the inhibition (on Melanocortin receptor 3 [4]; in data set [6]; on Melanocortin receptor 5; on Melanocortin receptor 4 [8]) was 100% throughout. Moreover, the solubility entry in data set [5] is listed as “Soluble”. The compound also had an IC50 at Melanocortin receptor 5 of 4.07 µM.
On to `CC[C@H](C)[C@@H]1NC(=O)[C@@H]2CCCN2C(=O)[C@@H]2CCCN2C(=O)[C@H]([C@@H](C)CC)NC(=O)[C@H](CO)NC(=O)[C@H](C)NC(=O)[C@H]([C@H](C)O)NC(=O)[C@@H]2CSSC[C@H](NC1=O)C(=O)N[C@@H](Cc1cnc[nH]1)C(=O)N[C@H](Cc1ccccc1)C(=O)N(C)[C@@H](CCCNC(=N)N)C(=O)N[C@@H](Cc1c[nH]c3ccccc13)C(=O)N[C@@H](CCCNC(=N)N)C(=O)N2`, for which the Activity (in data set [2]; at Melanocortin receptor 4 [3]; on Melanocortin receptor 3 [7]; on Melanocortin receptor 4 [9]) was 100% in each case. Also, the inhibition (on Melanocortin receptor 3 [4]; in [6]; on Melanocortin receptor 5; at Melanocortin receptor 4 [8]) was 100% in each case. Also, the inhibition entry in the data set filed under Bos taurus is “Active”.

The values are drawn from ChEMBL document CHEMBL4043303, “Development of Novel Melanocortin Receptor Agonists Based on the Cyclic Peptide Framework of Sunflower Trypsin Inhibitor-1” (J Med Chem, 2018).
